Only some compounds are listed: those with a hit (about 12% of all), similar ones and a draw of the others.
Lmaj promast: inhibitors of Leishmania major promastigote growth; Leishmania major promastigotes, resazurin fluorescence viability; inhibition, % at 10 µM; 9% of 200,000 active; AID 1063; in the data active = inhibition above about 50%;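 note: promastigotes grown with compound for 44 hours at 28 °C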
Dynein transport: blocks dynein driven cargo transport along microtubules | 3617.4 mouse cells, GR-EGFP nuclear translocation imaging; test concentration mostly 20 µM; stimulated with dexamethasone, 1 µM; stronger effect = lower value | z-score, hits read low | 0.47% of 220,000 active;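 active = plate z-score of nuclear minus cytoplasmic receptor signal below a set negative limit, without overly bright fluorescence or cell loss, cut at about -3.5 in these data, passing the limit was not always enough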;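 note: z-score of nuclear minus cytoplasmic ring GR-EGFP intensity difference per well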
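Also added: dexamethasone, 1.0 µM final. Medium: tet-free, stripped-serum medium. Detection: fixed, Hoechst-stained cells imaged at 10x for EGFP. Read-out: nuclear-to-cytoplasmic GR-EGFP distribution per well. Times: induction 48 h, compound 1 h, agonist 30 min.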
Autophagy mod: alters autophagy in cells | 0.98% of 190,000 active | MEF GFP-LC3 puncta imaging; test concentration mostly 10 µM | calls only at 10 µM (by protocol);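 active = percentage of spot-positive cells more than 3 SD above its plate mean, without a fluorescence outlier flag or 80% toxicity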;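 note: spot-positive cell cutoff set from DMSO-treated cells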
MT stabilize HCS: microtubule stabilizers in HeLa cells | HeLa tubulin immunostaining HCS, 24 h; share of cells brighter than vehicle mean+2SD | % tubulin-high responders, % at 10 µM | 0.83% of 200,000 active | AID 2205;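 active = plate Z-score above 3 for both tubulin-high and condensed-nucleus cell shares, with cell loss under 80%, at 10 µM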;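 note: anti alpha tubulin signal scored within the nucleus-defined area of each cell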
CHOP inh: blocks CHOP induction under ER stress; CHO-K1 CHOP-promoter luciferase, tunicamycin-induced, 15-18 h; inhibition, % at 10 µM; 3.8% of 220,000 active;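 active = compounds that reduced the stress-induced luciferase reporter signal by more than about 70% of percent inhibition, limit read from the data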;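 note: 0% = tunicamycin plus vehicle and 100% = wells without tunicamycin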
bCat nuc transl: beta-catenin nuclear translocation modulation. HeLa beta-catenin nuclear translocation, immunofluorescence imaging. nuclear translocation activity, % at 5 µM. 0.3% of 190,000 active. AID 1665;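 active = nuclear translocation activity above 50% at 5 µM, with a well cell count of 50 or more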;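 note: per-cell ratio of nuclear to cytoplasmic median beta-catenin stain intensity; plate controls were DMSO negative control for no effect and GSK-3 inhibitor IX positive control for full effect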
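Test system: human HeLa cells, native beta-catenin. Compound dosing: 5 µM primary single dose, 0.1% DMSO, 0.02–20 µM confirmation series. Incubation: compound exposure 24 h at 37°C. Detection: beta-catenin immunostaining with DAPI counterstain, 20x imaging, 6 fields/well. Read-out basis: Nuclear/cytoplasmic beta-catenin signal ratio, % activation.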
The depositor's hits bear a star; i = inactive; x = no result given; + = active, no number.

SMILES	Lmaj promast	Dynein transport	Autophagy mod	MT stabilize HCS	CHOP inh	bCat nuc transl
COc1cccc(C(=O)C2CCCN(Cc3cnn(C(C)C)c3)C2)c1 (stereo unspecified)	71.0*	-0.493	i	3.0	27.1	0.6
CCN(CC)P(=O)(NC(=O)c1cccn1C)N(CC)CC	-5.4	0.059	i	3.0	7.7	-0.7
NC(=O)CS(=O)C(c1ccccc1)c1ccccc1 (stereo unspecified)	x	x	x	x	11.8	-5.1
CCc1ccc(N2C(=O)NC(=O)/C(=C/c3cccn3CCOc3ccc(C(C)CC)cc3)C2=O)cc1 (stereo unspecified)	46.8	2.02	i	4.3	86.1*	-1.1
O=C(c1cc(F)ccc1F)C1CCCN(Cc2cccc(Cl)c2)C1 (stereo unspecified)	29.7	-0.517	i	5.2	10.6	-0.4
CC(=NCCN1CCCCC1)c1c(O)n(-c2ccc(Cl)cc2)c(=O)[nH]c1=O	-3.3	0.527	i	2.4	27.8	-0.4
COc1ccc(OCC(=O)N2CCN(Cc3ccc(SC)cc3)CC2)cc1	84.3*	0.25	i	3.0	33.7	1.8
O=c1c2ccccc2nc(-c2ccc(-c3ccccc3)cc2)n1-c1ccncc1	72.8*	1	i	4.7	-4.8	-1.7
Cc1nnc2n1-c1ccc(Br)cc1C(c1ccccc1Cl)=NC2	32.2	-0.186	i	1.1	5.8	0.7
CC(C)c1ccc(N2C(=O)NC(=O)/C(=C\c3cnc(-c4ccccc4)nc3)C2=O)cc1	-5.0	-0.419	i	2.9	-49.0	-1.6
C/C(=N\N1CCCCCC1)c1c(O)n(C2CCCCC2)c(=O)[nH]c1=O	x	-0.176	x	x	14.6	-0.4
CCOC(=O)C1CCN(/C=C2/C(=O)NC(=S)N(c3ccccc3F)C2=O)CC1	55.3*	-0.583	i	2.9	-0.8	-1.7
CC(C(=O)c1ccccc1)N1C(=O)c2ccccc2C1=O (stereo unspecified)	75.4*	2.49	i	3.0	21.2	3.8
COc1cccc(C(=O)C2CCCN(Cc3ccon3)C2)c1 (stereo unspecified)	-7.5	0.375	i	1.7	22.5	-0.3
Cc1cccc(CN2CCCC(C(=O)c3cccc(OC(C)C)c3)C2)n1 (stereo unspecified)	59.8*	0.0365	i	2.7	-17.0	1.0
O=C(c1ccc(Cl)cc1)C1CCCN(Cc2cccc3ncccc23)C1 (stereo unspecified)	80.6*	-0.194	i	2.2	48.7	0.8
Cc1ccc(C)c(OCC(=O)N2CCN(Cc3ccc4c(c3)OCO4)CC2)c1	19.9	1.14	i	3.6	14.2	-0.7
COc1ccccc1OP(=O)(Nc1cccnc1)Oc1ccccc1OC	10.1	-0.0216	+	4.7	28.9	-0.9
CC1CN=C(NCCc2ccccc2)S1 (stereo unspecified)	3.4	-0.0762	i	1.4	14.1	5.0
Cc1cccc(OCC(=O)N2CCN(Cc3ccc([N+](=O)[O-])cc3)CC2)c1	57.7*	-0.15	i	3.1	-7.2	1.2
CCC(C)n1c(O)c(C(c2ccccn2)c2c(O)n(C(C)CC)c(=S)[nH]c2=O)c(=O)[nH]c1=S (stereo unspecified)	-6.6	0.219	i	4.3	10.8	-0.3
COc1cccc(NP(=O)(Oc2ccc(Cl)cc2)Oc2ccc(Cl)cc2)c1	9.3	1.1	i	5.1	55.4	90.5*
CN(C)c1ccc(NC(=O)CN2C(=O)CN=C(c3ccccc3)c3ccccc32)cc1	-0.2	0.0962	i	1.5	x	0.4
O=C1/C(=C\c2cc3c(cc2Br)OCO3)N2CCC1CC2	63.4*	-0.803	i	1.0	21.7	4.3
O=C1NC(=O)N(CCc2ccc(F)cc2)C(=O)/C1=C/c1ccco1	0.1	0.493	i	3.4	-23.1	-4.7
CCN(CC)c1ccc(CC2C(=O)N(C)C(=O)N(C)C2=O)cc1	1.7	-1.31	i	4.0	0.8	-0.7
COc1cccc(C(=O)C2CCCN(Cc3cccc(C)n3)C2)c1 (stereo unspecified)	29.3	1.95	i	2.5	-12.9	1.6
O=C(c1ccc(Cl)cc1)C1CCCN(Cc2ccc3nonc3c2)C1 (stereo unspecified)	84.7*	-0.635	i	3.7	22.1	1.6
